# Screening data from PubChem BioAssay.
# APP 5'UTR act: activates APP 5'UTR luciferase reporter | SH-SY5Y APP 5'UTR luciferase reporter, luminescence; zero percent = DMSO vehicle wells | activation, % at 2 µM | 190,000 tested, 1% active;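 active = activation above a set limit, based on mean plus 3 SD of controls, cut at about 140% in these data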
# NF-kB neuron act: compounds increasing NF-kB expression in human neuronal cells | AID 1239 | 190,000 tested, 1.6% active | fold change at 12.5 µM | NF-kB reporter expression; active compounds read high; in the data active = fold change above about 3.3
# STAT1 act: STAT1 signaling activation. 200,000 tested, 2.6% active. NIH 3T3 STAT1-luciferase reporter, IFN-gamma, luminescence; 100% = IFN-gamma alone, no compound. activation (% of control), % at 5.5 µM. AID 932;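 active = activation above the screen-wide mean activation plus 3 SD, cut at about 130% in these data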;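 note: raw ratio to IFN-gamma control signal so 100% means no change and 0% no light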
# FLuc stim CS: affects firefly luciferase, flagging false hits in luciferase stimulation screens. 200,000 tested, under 10 active. P08659. ATPlite luciferase biochemical, luminescence, 10 min; 0 = ATP-free wells, 1 = DMSO control. activation factor at 10 µM;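 active = luciferase activation factor, scaled between plate controls, of at least 2 with compound at 10 µM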
#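 System: cell-free luciferase reagent; medium: PBS as buffer for the ATP substrate; doses: test compounds dosed from 2 mM stocks in 100% DMSO; incubation: 10 min, room temperature; measured by: luminescence from luciferase reaction; read-out: luciferase activation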
# FLuc inh counter: Photinus pyralis luciferase inhibition counter-screen; P08659; ATPLite firefly luciferase biochemical luminescence, 10 min; inhibition, % at 10 µM; 200,000 tested, 1.5% active; AID 1006;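 active = inhibition above about 50% when tested at 10 µM, limit read from the data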
# APP transl inh: APP translation inhibition | 190,000 tested, 0.82% active | SH-SY5Y APP 5'UTR-luciferase reporter, luminescence | inhibition, % at 2 µM;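 active = inhibition above a set limit, derived from the sample mean plus 3 SD, cut at about 45% in these data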
# Active calls of the source: *; . = not tested or not shown. A selection: hits, their analogues and other compounds. The true share with any hit is near 4.8%.
SMILES,APP 5'UTR act,NF-kB neuron act,STAT1 act,FLuc stim CS,FLuc inh counter,APP transl inh
O=C(Cc1ccccc1[N+](=O)[O-])NCc1ccc(Cl)cc1Cl,98,4.4*,131*,0.4,59*,-98
COc1ccccc1C1=NC(c2ccc(F)cc2)N=C1C (configuration not stated),17,1.8,131*,1,4,-17
CCOC(=O)N1CCN(c2ccc(O)cc2)CC1,24,3.5*,95,1.1,-6,-24
O=C(c1cc(Cl)ccc1[N+](=O)[O-])N1CCc2ccccc2C1,0,1.2,99,1,-3,0
O=C(COC(=O)CC1CCCC1)Nc1ccc(OC(F)F)cc1,21,1.1,111,1,-1,-21
Cc1ccc(Nc2ncccc2C(N)=O)cc1[N+](=O)[O-],75,1.2,141*,1,-4,-75
COc1cc(OC)cc(-c2nnc(Nc3nc4c(F)cccc4s3)o2)c1,16,2.4,94,1,2,-16
Nc1c(C(=O)NCc2ccco2)nnn1CC(=O)Nc1ccc2c(c1)OCO2,-16,4*,100,1,-2,16
COc1ccc(NC(=O)NN(C(=O)c2ccccc2)C(C)(C)C)cc1,2,1.6,103,1,-3,-2
Cc1ccc(NC(=O)C2CCCN2C(=O)NCc2ccccc2)cc1 (configuration not stated),2,0.98,86,1.1,-8,-2
CCN(CC)c1ccc(NC(=O)c2ccco2)cc1,164*,5.2*,127,0.2,83*,-164
Oc1c(C=Nc2cccnc2)sc2ccccc12,17,0.96,97,0.3,70*,-17
CCOc1ccc(C(=O)COC(=O)CC)cc1,11,1.2,104,0.4,56*,-11
O=C(O)CCC(=O)Nc1ccccc1C(=O)NCCc1ccccc1,27,1.8,135*,1,1,-27
CCCCOCCCn1cnc2c([nH]c3cc(OC)ccc32)c1=O,3,0.98,104,1,-4,-2
Cc1nc2c(cnn2-c2ccccc2Cl)c(=O)n1-c1ccc(C(C)C)cc1,.,0.82,100,1,-2,.
COc1ccc(C(=O)Nc2nc(C)c(C(=O)N(C)C)s2)cc1OC,12,1.3,102,0.8,18,-12
CCOC(=O)N1CCC(c2cc(=O)n3[nH]c(-c4ccccc4)cc3n2)CC1,18,1.2,83,1,-3,-18
CCOc1cc(C(=O)Nc2ncn[nH]2)cc(OCC)c1OCC,10,0.92,111,1.1,-9,-10
COc1ccccc1Cn1c(/C=C/c2ccccc2)nc2ccccc21,38,2,112,0.6,43,-38
Cc1cc(C2=NNC(=NC3CC3)SC2)c(C)n1-c1ccccc1,-76,0.13,17,0,97*,76*
Cc1ccc(NC(=O)N2CCCc3ccccc32)cc1,15,1.4,105,0.9,7,-15
O=C(/C=C/c1ccc(Br)cc1)NC1CCCCCC1,-5,1.7,111,0.9,6,5
Cc1ccc(S(=O)(=O)Nc2cccc3ncccc23)s1,-56,0.16,187*,1.1,-5,56*
CCc1nc(Sc2nnnn2-c2ccccc2)c2c3c(sc2n1)CCCC3,-18,8*,90,1.1,-7,18
SMILES,APP 5'UTR act,NF-kB neuron act,STAT1 act,FLuc stim CS,FLuc inh counter,APP transl inh
Cc1nonc1CN(C)C(=O)c1ccc(OC2CCN(C(=O)c3cccnc3)CC2)cc1,5,1.1,102,1.1,-9,-5
O=C1/C(=C\c2cccs2)Sc2ccc3ccccc3c21,178*,1.1,105,0.5,54*,-179
Cc1sc(NC(=S)NC(=O)CCc2ccccc2)c(C(N)=O)c1C,-95,1,113,1.1,-10,95*
CC(=O)NC(c1ccco1)c1ccc2cccnc2c1O (configuration not stated),-55,1.1,100,1.1,-7,55*
C(=N\Nc1nc2ccccc2s1)/c1ccco1,203*,5.5*,144*,0.4,62*,-203
COc1ccc(-n2nc(C(C)=O)c(=O)[nH]c2=O)cc1,-6,1.5,112,1,-4,6
CC1=Nc2ccccc2/C1=C\c1nc(-c2ccc(F)cc2)oc1O,18,1.2,105,1,-1,-18
Cc1ccc(NC(=O)c2cc3ccccc3o2)cc1S(=O)(=O)N(C)C,49,5.2*,143*,0.3,72*,-49
